According to ChEMBL document CHEMBL4190362, “Synthesis, biological evaluation and quantitative structure-active relationships of 1,3-thiazolidin-4-one derivatives. A promising chemical scaffold endowed with high antifungal potency and low cytotoxicity” (Eur J Med Chem, 2017):

Legend:
[Candida] sake = Antifungal activity against Candida sake clinical isolates assessed as inhibition of microbial growth incubated for 24 hrs by broth microdilution method; type: functional; settings: Fermentozyma sake
Method in brief: (§1)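 Twenty-two clinical Candida isolates (8 C. albicans, 4 C. glabrata, 3 C. tropicalis, 3 C. krusei, 2 C. parapsilosis, 2 C. sake) were identified by colony morphology and biochemistry and subcultured at 35 °C for purity. Compounds were dissolved in DMSO and tested by broth microdilution in Sabouraud dextrose broth per NCCLS/CLSI/EUCAST guidance. Values are geometric mean MIC per species (µg/mL).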

Candida tropicalis = test: Antifungal activity against Candida tropicalis clinical isolates assessed as inhibition of microbial growth incubated for 24 hrs by broth microdilution method; type: functional; method in brief: as §1
Proteus mirabilis = test: Antibacterial activity against Proteus mirabilis assessed as inhibition of microbial growth incubated for 18 to 22 hrs by broth microdilution method; type: functional
Method in brief: (§2)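 Broth microdilution in Mueller-Hinton II broth following NCCLS recommendations; compounds dissolved in DMSO.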

Enterobacter = test: Antibacterial activity against Enterobacter spp. assessed as inhibition of microbial growth incubated for 18 to 22 hrs by broth microdilution method; type: functional; method in brief: as §2
Nakaseomyces glabratus = test: Antifungal activity against Candida glabrata clinical isolates assessed as inhibition of microbial growth incubated for 24 hrs by broth microdilution method; type: functional; method in brief: as §1
Escherichia coli = test: Antibacterial activity against Escherichia coli assessed as inhibition of microbial growth incubated for 18 to 22 hrs by broth microdilution method; type: functional; method in brief: as §2
Candida parapsilosis = test: Antifungal activity against Candida parapsilosis clinical isolates assessed as inhibition of microbial growth incubated for 24 hrs by broth microdilution method; type: functional; settings: Lodderomyces parapsilosis; method in brief: as §1
[1] = system: Streptococcus alpha-hemolyticus (Streptococcus sp.); test: Antibacterial activity against Streptococcus Streptococcus alpha hemolyticus assessed as inhibition of microbial growth incubated for 18 to 22 hrs by broth microdilution method
Candida albicans = test: Antifungal activity against Candida albicans clinical isolates assessed as inhibition of microbial growth incubated for 24 hrs by broth microdilution method; type: functional; method in brief: as §1
Staphylococcus warneri = test: Antibacterial activity against Staphylococcus warneri assessed as inhibition of microbial growth incubated for 18 to 22 hrs by broth microdilution method; type: functional; method in brief: as §2
Pichia kudriavzevii = test: Antifungal activity against Candida krusei clinical isolates assessed as inhibition of microbial growth incubated for 24 hrs by broth microdilution method; type: functional; method in brief: as §1
Klebsiella oxytoca = test: Antibacterial activity against Klebsiella oxytoca assessed as inhibition of microbial growth incubated for 18 to 22 hrs by broth microdilution method; type: functional; method in brief: as §2
Staphylococcus aureus = test: Antibacterial activity against Staphylococcus aureus assessed as inhibition of microbial growth incubated for 18 to 22 hrs by broth microdilution method; type: functional; method in brief: as §2
Enterococcus faecalis = test: Antibacterial activity against Streptococcus faecalis assessed as inhibition of microbial growth incubated for 18 to 22 hrs by broth microdilution method; type: functional; method in brief: as §2

Compound | MIC ([Candida] sake) | MIC (Candida tropicalis) | MIC (Proteus mirabilis) | MIC (Enterobacter) | MIC (Nakaseomyces glabratus) | MIC (Escherichia coli) | MIC (Candida parapsilosis) | MIC (Candida albicans) | MIC (Staphylococcus warneri) | MIC (Pichia kudriavzevii) | MIC (Klebsiella oxytoca) | MIC (Staphylococcus aureus) | MIC (Enterococcus faecalis) | MIC [1]
O=C1CS/C(=N/N=C\c2c[nH]c3ccccc23)N1 | 256 µg/mL | 8 µg/mL | ≥ 256 µg/mL | ≥ 256 µg/mL | 16 µg/mL | ≥ 256 µg/mL | 256 µg/mL | 128 µg/mL | ≥ 256 µg/mL | 16 µg/mL | ≥ 256 µg/mL | ≥ 256 µg/mL | ≥ 256 µg/mL | ≥ 256 µg/mL
O=C1CS/C(=N/N=C\c2cccc3ccccc23)N1 | 256 µg/mL | 256 µg/mL | ≥ 256 µg/mL | ≥ 256 µg/mL | 256 µg/mL | ≥ 256 µg/mL | 256 µg/mL | 256 µg/mL | ≥ 256 µg/mL | 256 µg/mL | ≥ 256 µg/mL | ≥ 256 µg/mL | ≥ 256 µg/mL | ≥ 256 µg/mL
C/C(=N/N=C1\NC(=O)CS1)c1cc2ccccc2oc1=O | 256 µg/mL | 256 µg/mL | ≥ 256 µg/mL | ≥ 256 µg/mL | 16 µg/mL | ≥ 256 µg/mL | 256 µg/mL | 256 µg/mL | ≥ 256 µg/mL | 256 µg/mL | ≥ 256 µg/mL | ≥ 256 µg/mL | ≥ 256 µg/mL | ≥ 256 µg/mL
C/C(=N/N=C1\NC(=O)CS1)c1cccc2ccccc12 | 2 µg/mL | 16 µg/mL | ≥ 256 µg/mL | ≥ 256 µg/mL | 2 µg/mL | ≥ 256 µg/mL | 2 µg/mL | 2 µg/mL | ≥ 256 µg/mL | 16 µg/mL | ≥ 256 µg/mL | ≥ 256 µg/mL | ≥ 256 µg/mL | ≥ 256 µg/mL
O=C1CS/C(=N/N=C\c2ccccn2)N1 | 2 µg/mL | 2 µg/mL | ≥ 256 µg/mL | ≥ 256 µg/mL | 8 µg/mL | ≥ 256 µg/mL | 2 µg/mL | 2 µg/mL | ≥ 256 µg/mL | 4 µg/mL | ≥ 256 µg/mL | ≥ 256 µg/mL | ≥ 256 µg/mL | ≥ 256 µg/mL
CC(=O)c1ccc(/C(C)=N\N=C2/NC(=O)CS2)cc1 | 8 µg/mL | 2 µg/mL | ≥ 256 µg/mL | ≥ 256 µg/mL | 2 µg/mL | ≥ 256 µg/mL | 2 µg/mL | 2 µg/mL | ≥ 256 µg/mL | 8 µg/mL | ≥ 256 µg/mL | ≥ 256 µg/mL | ≥ 256 µg/mL | ≥ 256 µg/mL
C/C(=N/N=C1\NC(=O)CS1)c1ccncc1 | 256 µg/mL | 8 µg/mL | ≥ 256 µg/mL | ≥ 256 µg/mL | 16 µg/mL | ≥ 256 µg/mL | 256 µg/mL | 16 µg/mL | ≥ 256 µg/mL | 16 µg/mL | ≥ 256 µg/mL | ≥ 256 µg/mL | ≥ 256 µg/mL | ≥ 256 µg/mL
C/C(=N/N=C1\NC(=O)CS1)c1ccc2c(c1)OCCO2 | 8 µg/mL | 4 µg/mL | ≥ 256 µg/mL | ≥ 256 µg/mL | 4 µg/mL | ≥ 256 µg/mL | 16 µg/mL | 4 µg/mL | ≥ 256 µg/mL | 8 µg/mL | ≥ 256 µg/mL | ≥ 256 µg/mL | ≥ 256 µg/mL | ≥ 256 µg/mL
C/C(=N/N=C1\NC(=O)CS1)c1ccc([N+](=O)[O-])cc1 | 16 µg/mL | 8 µg/mL | ≥ 256 µg/mL | ≥ 256 µg/mL | 8 µg/mL | ≥ 256 µg/mL | 16 µg/mL | 4 µg/mL | ≥ 256 µg/mL | 4 µg/mL | ≥ 256 µg/mL | ≥ 256 µg/mL | ≥ 256 µg/mL | ≥ 256 µg/mL
C/C(=N/N=C1\NC(=O)CS1)c1c[nH]c2ccccc12 | 16 µg/mL | 8 µg/mL | ≥ 256 µg/mL | ≥ 256 µg/mL | 8 µg/mL | ≥ 256 µg/mL | 4 µg/mL | 4 µg/mL | ≥ 256 µg/mL | 2 µg/mL | ≥ 256 µg/mL | ≥ 256 µg/mL | ≥ 256 µg/mL | ≥ 256 µg/mL

Continued by falling MIC ([Candida] sake), values first:

MIC ([Candida] sake) | MIC (Candida tropicalis) | MIC (Proteus mirabilis) | MIC (Enterobacter) | MIC (Nakaseomyces glabratus) | MIC (Escherichia coli) | MIC (Candida parapsilosis) | MIC (Candida albicans) | MIC (Staphylococcus warneri) | MIC (Pichia kudriavzevii) | MIC (Klebsiella oxytoca) | MIC (Staphylococcus aureus) | MIC (Enterococcus faecalis) | Compound | MIC [1]
256 µg/mL | 256 µg/mL | ≥ 256 µg/mL | ≥ 256 µg/mL | 256 µg/mL | ≥ 256 µg/mL | 256 µg/mL | 256 µg/mL | ≥ 256 µg/mL | 256 µg/mL | ≥ 256 µg/mL | ≥ 256 µg/mL | ≥ 256 µg/mL | C/C(=N/N=C1\NC(=O)CS1)c1cccnc1 | ≥ 256 µg/mL
256 µg/mL | 256 µg/mL | ≥ 256 µg/mL | ≥ 256 µg/mL | 256 µg/mL | ≥ 256 µg/mL | 256 µg/mL | 256 µg/mL | ≥ 256 µg/mL | 256 µg/mL | ≥ 256 µg/mL | ≥ 256 µg/mL | ≥ 256 µg/mL | O=C1CS/C(=N/N=C\c2ccncc2)N1 | ≥ 256 µg/mL
256 µg/mL | 256 µg/mL | ≥ 256 µg/mL | ≥ 256 µg/mL | 256 µg/mL | ≥ 256 µg/mL | 256 µg/mL | 256 µg/mL | ≥ 256 µg/mL | 256 µg/mL | ≥ 256 µg/mL | ≥ 256 µg/mL | ≥ 256 µg/mL | O=C1CS/C(=N/N=C\c2ccc3c(c2)OCO3)N1 | ≥ 256 µg/mL
256 µg/mL | 32 µg/mL | ≥ 256 µg/mL | ≥ 256 µg/mL | 16 µg/mL | ≥ 256 µg/mL | 256 µg/mL | 32 µg/mL | ≥ 256 µg/mL | 16 µg/mL | ≥ 256 µg/mL | ≥ 256 µg/mL | ≥ 256 µg/mL | C/C(=N/N=C1\NC(=O)CS1)c1ccc2ccccc2c1 | ≥ 256 µg/mL
16 µg/mL | 16 µg/mL | ≥ 256 µg/mL | ≥ 256 µg/mL | 8 µg/mL | ≥ 256 µg/mL | 16 µg/mL | 8 µg/mL | ≥ 256 µg/mL | 16 µg/mL | ≥ 256 µg/mL | ≥ 256 µg/mL | ≥ 256 µg/mL | O=C1CS/C(=N/N=C\c2cccnc2)N1 | ≥ 256 µg/mL
16 µg/mL | 4 µg/mL | ≥ 256 µg/mL | ≥ 256 µg/mL | 4 µg/mL | ≥ 256 µg/mL | 16 µg/mL | 4 µg/mL | ≥ 256 µg/mL | 8 µg/mL | ≥ 256 µg/mL | ≥ 256 µg/mL | ≥ 256 µg/mL | C/C(=N/N=C1\NC(=O)CS1)c1ccc2ccc3ccccc3c2c1 | ≥ 256 µg/mL
2 µg/mL | 2 µg/mL | ≥ 256 µg/mL | ≥ 256 µg/mL | 8 µg/mL | ≥ 256 µg/mL | 2 µg/mL | 2 µg/mL | ≥ 256 µg/mL | 2 µg/mL | ≥ 256 µg/mL | ≥ 256 µg/mL | ≥ 256 µg/mL | C/C(=N\N=C1/NC(=O)CS1)c1cc2ccccc2o1 | ≥ 256 µg/mL
